LMPTP inh: blocks human LMPTP phosphatase; P24666; recombinant LMPTP-A, OMFP fluorogenic substrate, fluorescence intensity; inhibition, % at 20 µM; 0.22% of 360,000 active; AID 651560;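 active means compounds that cut the enzyme signal by at least half of the control window in the single-dose screen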
Target sequence (P24666 whole entry, looked up): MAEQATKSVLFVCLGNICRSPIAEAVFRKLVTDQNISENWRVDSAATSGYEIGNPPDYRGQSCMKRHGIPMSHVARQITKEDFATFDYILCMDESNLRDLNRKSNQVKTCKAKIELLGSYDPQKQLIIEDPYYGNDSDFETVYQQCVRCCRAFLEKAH
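Buffer or medium: Bis-Tris pH 6.0, DTT, detergent; Assay system: LMPTP-A enzyme; Quantity: 0.625 nM enzyme; Detection: endpoint fluorescence intensity; Times: 50 min dark incubation at room temperature; Controls: substrate-only low control, DMSO enzyme-plus-substrate high control; Doses: single 20 µM dose; Read-out: percent inhibition versus substrate-only and uninhibited controls; Reagent: 400 µM OMFP.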
Scp-1 inhibitor: blocks human Scp-1 phosphatase activity; Q9GZU7; Recombinant Scp1, phosphopeptide, malachite green phosphate absorbance; inhibition, % at 20 µM; 0.88% of 340,000 active;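 active means inhibition above about 50% at 20 µM, limit read from the data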
Target sequence (Q9GZU7 76-261 limits assumed): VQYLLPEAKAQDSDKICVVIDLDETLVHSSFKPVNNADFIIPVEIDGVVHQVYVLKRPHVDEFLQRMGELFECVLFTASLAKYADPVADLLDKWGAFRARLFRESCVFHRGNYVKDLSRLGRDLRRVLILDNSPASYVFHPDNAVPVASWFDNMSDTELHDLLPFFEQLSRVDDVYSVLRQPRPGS
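Assay system: SCP-1 catalytic fragment, aa 76-261 | Buffer or medium: Tris acetate buffer pH 5.5 with MgCl2 and Tween-20 | Compound: One concentration, 20 µM, with 1.0% DMSO | Also added: Phospho 17-mer peptide substrate | Signal: Absorbance at 630 nm | Incubation: 45 min enzyme reaction at room temperature | Measure: % inhibition of SCP-1 phosphate liberation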
NadD block: inhibitors of Staphylococcus aureus NadD; purified NadD enzyme, colorimetric absorbance read-out; inhibition, % at 20 µM; 0.78% of 360,000 active; AID 602399; in the data active means inhibition above about 26%
STEP block: inhibitors of human striatal-enriched phosphatase STEP; P54829; recombinant STEP, OMFP fluorogenic substrate, fluorescence; inhibition, % at 20 µM; 0.25% of 360,000 active; AID 588621;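 active means inhibition at 20 µM, scaled per plate between control wells, above about 37%, limit read from the data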
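medium = Bis-Tris buffer pH 6.0, 2.5 mM DTT, 0.005% Tween 20 | test system = STEP (striatal-enriched tyrosine phosphatase) enzyme, cell-free | measure = normalized % inhibition | compound dosing = 20 µM, 1% DMSO | also added = 25 µM OMFP | schedule = reaction 20 min, ambient temperature | measured by = fluorescence read at 480 nm ex / 540 nm em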
DNMT1 inh: blocks human DNA methyltransferase DNMT1; 0.83% of 360,000 active; DNMT1 molecular beacon, Hinp1I cleavage, fluorescence; inhibition (reported as % activation of signal), % at 10 µM; in the data active means inhibition above about 50%
SUMO1 PPI mod: modulators of human SUMO1-mediated protein-protein interactions | P63165 | SUMO1 binding to a labelled peptide, TR-FRET, 1 h | inhibition, % at 20 µM | 0.33% of 360,000 active | AID 602429; in the data active means inhibition above about 37%
Target sequence (P63165 whole entry, looked up): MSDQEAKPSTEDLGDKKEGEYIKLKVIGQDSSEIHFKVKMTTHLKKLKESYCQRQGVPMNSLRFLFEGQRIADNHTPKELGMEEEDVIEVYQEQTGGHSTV
Scp-1 conf: Scp-1 (human) inhibition, single-dose confirmed | AID 540281 | 61% of 2,500 active | shares compounds with Scp-1 inhibitor | recombinant SCP-1 catalytic domain, phosphate release, malachite green absorbance | inhibition, % at 20 µM
Scp-1 MG ctr: colorimetric interference in Scp-1 counter-screen. 2,500 tested, under 10 active. Colorimetric interference counterscreen, malachite green absorbance 630 nm. apparent inhibition (interference), % at 20 µM. shares compounds with Scp-1 inhibitor;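 further: compounds added after enzyme reaction finished so only phosphate colour detection is probed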
Scp-1 Tm shift: Scp-1 (human) binding by thermal shift; Recombinant SCP1, Sypro Orange thermal shift Tm; AID 540329; shares compounds with Scp-1 inhibitor; 25% of 1,500 active; thermal shift relative to vanadate control, % at 40 µM;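 active means substances whose mean melting-temperature shift, as a percentage of the reference inhibitor's shift, reaches about 5.3%, limit read from the data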
DNMT1 confirm: confirmation of human DNMT1 inhibitors; shares compounds with DNMT1 inh; DNMT1 molecular beacon HinP1I cleavage, fluorescence; inhibition, % at 10 µM; 8% of 2,300 active; AID 602385;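 active means average inhibition of at least 30% in the single-concentration confirmation test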
DNMT1 interf: beacon fluorescence artifact counter-screen; shares compounds with DNMT1 inh; DNMT1 molecular beacon spectral interference counterscreen, fluorescence 485/520; activation (fluorescence interference), % at 10 µM; 1% of 2,300 active; AID 602387;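 active means activation of at least 30% at 10 µM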;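 further: DNMT1 catalytic domain with a HinP1I cleavage step and a FAM/dabcyl DNA beacon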
Numbers stand for hits. In the library only some 2.3% were active in any assay of this set; here they are far more common.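 How the source made its calls, unless noted: active means inhibition of at least 30% at 20 µM; inactive means the rest.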

How did O=C(COC(=O)Cc1ccc(Cl)cc1)NCc1ccco1 do in these assays?
LMPTP inh: inactive; Scp-1 inhibitor: 81.8; NadD block: inactive; STEP block: inactive; DNMT1 inh: 88.2; SUMO1 PPI mod: inactive; Scp-1 conf: 71.4; Scp-1 MG ctr: inactive; Scp-1 Tm shift: inactive; DNMT1 confirm: inactive; DNMT1 interf: inactive

Results for O=C(COC(=O)CNC(=O)c1ccccc1F)NC12CC3CC(CC(C3)C1)C2 ?
LMPTP inh: inactive; Scp-1 inhibitor: inactive; NadD block: inactive; STEP block: inactive; DNMT1 inh: inactive; SUMO1 PPI mod: inactive

Results for O=c1c2c(nc3cc(-c4ccccc4Cl)[nH]n13)CCS2 ?
LMPTP inh: inactive; Scp-1 inhibitor: 64.3; NadD block: inactive; STEP block: inactive; DNMT1 inh: 77.0; SUMO1 PPI mod: inactive; Scp-1 conf: inactive; Scp-1 MG ctr: inactive; DNMT1 confirm: inactive; DNMT1 interf: inactive

What do the screens show for `CCC(CO)N=CC1=C(O)CC(C)(C)CC1=O` (centres undefined)?
LMPTP inh: inactive; Scp-1 inhibitor: inactive; NadD block: inactive; STEP block: inactive; DNMT1 inh: inactive; SUMO1 PPI mod: inactive

Results for O=C1NCCN1CCNS(=O)(=O)c1ccc(F)c(Cl)c1 ?
LMPTP inh: inactive; Scp-1 inhibitor: inactive; NadD block: inactive; STEP block: inactive; DNMT1 inh: inactive; SUMO1 PPI mod: inactive; Scp-1 conf: inactive; Scp-1 MG ctr: inactive

What do the screens show for `COc1ccc(NS(=O)(=O)c2cccc(C(=O)NCC3(N4CCOCC4)CCCCC3)c2)cc1`?
LMPTP inh: inactive; Scp-1 inhibitor: inactive; NadD block: inactive; STEP block: inactive; DNMT1 inh: inactive; SUMO1 PPI mod: inactive

How did CCN1CCCc2cc(CN(CCN3CCOCC3)C(=S)Nc3cccc(Cl)c3)ccc21 do in these assays?
LMPTP inh: inactive; Scp-1 inhibitor: inactive; NadD block: inactive; STEP block: inactive; DNMT1 inh: inactive; SUMO1 PPI mod: inactive

How did O=C(COC(=O)c1ccccc1)NCc1ccco1 do in these assays?
LMPTP inh: inactive; Scp-1 inhibitor: 104.4; NadD block: inactive; STEP block: inactive; DNMT1 inh: 74.1; SUMO1 PPI mod: inactive; Scp-1 conf: 63.2; Scp-1 MG ctr: inactive; Scp-1 Tm shift: inactive; DNMT1 confirm: inactive; DNMT1 interf: inactive

What do the screens show for `Cc1cc(Br)ccc1SCC(=O)OCC(=O)NCc1ccco1`?
LMPTP inh: inactive; Scp-1 inhibitor: 75.2; NadD block: inactive; STEP block: inactive; DNMT1 inh: 82.1; SUMO1 PPI mod: inactive; Scp-1 conf: 61.3; Scp-1 MG ctr: inactive; Scp-1 Tm shift: inactive; DNMT1 confirm: inactive; DNMT1 interf: inactive

How did C/C=C/C=C\C(=O)Nc1cccc(C2=NOC3(C2)C[C@H](C(N)=O)N(C(=O)/C=C/C)C3)c1 (some centres undefined) do in these assays?
LMPTP inh: inactive; Scp-1 inhibitor: inactive; NadD block: inactive; STEP block: inactive; DNMT1 inh: inactive; SUMO1 PPI mod: inactive

Results for O=C(COC(=O)c1cc(-c2cccs2)nc2ccccc12)NCc1ccco1 ?
LMPTP inh: inactive; Scp-1 inhibitor: 55.9; NadD block: 52.4; STEP block: inactive; DNMT1 inh: 51.0; SUMO1 PPI mod: inactive; Scp-1 conf: 56.0; Scp-1 MG ctr: inactive; Scp-1 Tm shift: 7.0; DNMT1 confirm: inactive; DNMT1 interf: inactive
